# Measurements taken from ChEMBL document CHEMBL1137569, “Pharmacomodulations around the 4-oxo-1,4-dihydroquinoline-3-carboxamides, a class of potent CB2-selective cannabinoid receptor ligands: consequences in receptor affinity and functionality” (J Med Chem, 2007).
# Legend:
# Cannabinoid receptor 2 [1] = target: T1, Cannabinoid receptor 2 (Homo sapiens, UniProt P34972); assay: Displacement of [3H]CP-55940 from human CB2 receptor expressed in CHO cells; assay type: cell-based; design: concentration or dose not given beside the values
# T1 sequence (P34972 whole entry): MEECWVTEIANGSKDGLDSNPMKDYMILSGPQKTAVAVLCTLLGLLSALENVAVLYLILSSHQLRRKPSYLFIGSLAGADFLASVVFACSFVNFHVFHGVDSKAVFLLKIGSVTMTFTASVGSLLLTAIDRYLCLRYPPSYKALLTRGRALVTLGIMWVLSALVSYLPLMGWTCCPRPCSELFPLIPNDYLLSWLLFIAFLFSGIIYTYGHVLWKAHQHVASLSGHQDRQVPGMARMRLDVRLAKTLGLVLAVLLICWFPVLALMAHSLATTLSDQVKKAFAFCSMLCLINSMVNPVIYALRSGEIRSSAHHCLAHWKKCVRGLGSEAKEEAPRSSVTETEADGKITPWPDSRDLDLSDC
# Method in brief: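 Competitive radioligand binding on membranes from CHO cells expressing hCB2, with [3H]-CP-55,940 as tracer. Compounds were first screened at 10 µM. Ki at CB2 was then determined for those displacing more than 60% of specific binding.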
# Cannabinoid receptor 2 [2] = target: T1, Cannabinoid receptor 2; assay: Inhibition of human CB2 receptor expressed in CHO cells; assay type: cell-based
# Cannabinoid receptor 2 [3] = target: T1, Cannabinoid receptor 2; assay: Activity at human CB2 receptor expressed in CHO cells assessed as stimulated [35S]GTP-gamma-S binding relative to control; assay type: functional, cell-based; design: concentration or dose not given beside the values
Compound,Activity (Cannabinoid receptor 2 [1]),Ki (Cannabinoid receptor 2 [2]),Activity (Cannabinoid receptor 2 [3])
CCCCCn1cc(NC(=O)c2cccc3ccccc23)c(=O)c2ccccc21,97.4%,0.265 µM,139%
CCCCCn1c(-c2ccccc2)c(C(=O)NC23CC4CC(C)(CC(C)(C4)C2)C3)c(=O)c2ccccc21,97.2%,0.119 µM,27.1%
CCCCCn1nc(C(=O)NC23CC4CC(C)(CC(C)(C4)C2)C3)c(=O)c2ccccc21,94.6%,0.093 µM,109%
O=C(c1cn(CCc2ccccc2)c2ccccc2c1=O)c1cccc2ccccc12,56.8%,–,–
CCCCCn1cc(C(=O)NC(C)C23CC4CC(CC(C4)C2)C3)c(=O)c2ccccc21 (racemic) [listing 1 of 2 here],–,0.0285 µM,–
CCCCCn1cc(CNC23CC4CC(CC(C4)C2)C3)c(=O)c2ccccc21,81.3%,1.67 µM,–
CCCCCn1cc(C(=O)NC23CC4CC(C)(CC(C)(C4)C2)C3)c(=O)c2ncccc21,93.4%,0.259 µM,170%
CCCCCn1cc(C(=O)NC(C)C23CC4CC(CC(C4)C2)C3)c(=O)c2ccccc21 (stereo in doubt; 24),101%,–,175%
CCCCCn1cc(C(=O)NC23CC4CC(C)(CC(C)(C4)C2)C3)c(=O)c2cnccc21,95%,0.0309 µM,136%
CCCCCn1cc(C(=O)NC(C)C23CC4CC(CC(C4)C2)C3)c(=O)c2ccc(Cl)cc21 (racemic),–,0.0411 µM,–
"CCCCCn1cc(C(=O)NC(C)C23CC4CC(CC(C4)C2)C3)c(=O)c2ccccc21 (single isomer, unassigned; (+)) [listing 1 of 2 here]",64.3%,–,172%
"CCCCCn1cc(C(=O)NC2CCCc3ccccc32)c(=O)c2cc(Cl)ccc21 (single isomer, unassigned; (+))",–,0.121 µM,–
CCCCCn1cc(C(=O)c2ccc(OC)cc2)c(=O)c2ccccc21,46.9%,–,–
CCCCCCn1cc(C(=O)c2cccc3ccccc23)c(=O)c2ccccc21,89.5%,0.582 µM,–
O=C(c1cn(Cc2ccc(Cl)cc2)c2ccccc2c1=O)c1cccc2ccccc12,96.5%,1.12 µM,–
"CCCCCCC(C)(C)c1ccc(C2CC(O)CC[C@H]2CCCO)c(O)c1 (single isomer, unassigned)",–,–,230%
CCCCCn1cc(C(=O)NC(C)C23CC4CC(CC(C4)C2)C3)c(=O)c2ccccc21 (racemic) [listing 2 of 2 here],99.1%,–,156%
"CCCCCn1cc(C(=O)NC(C)C23CC4CC(CC(C4)C2)C3)c(=O)c2ccc(Cl)cc21 (single isomer, unassigned; (+))",92.9%,–,42.7%

Compound,Activity (Cannabinoid receptor 2 [1]),Ki (Cannabinoid receptor 2 [2]),Activity (Cannabinoid receptor 2 [3])
"CCCCCn1cc(C(=O)NC2CCCc3ccccc32)c(=O)c2ccccc21 (single isomer, unassigned; (+))",–,0.0417 µM,–
CCCCCn1cc(C(=O)c2ccc3c(c2)COC3)c(=O)c2ccccc21,70.2%,> 2 µM,–
O=C(c1cn(CCN2CCOCC2)c2ccccc2c1=O)c1cccc2ccccc12,46.1%,–,–
CCCC(C)(C)c1ccc2c(c1)OC(C)(C)[C@@H]1CC=C(C)C[C@@H]21,–,–,201%
"CCCCCn1cc(C(=O)NC(C)C23CC4CC(CC(C4)C2)C3)c(=O)c2cc(Cl)ccc21 (single isomer, unassigned; (+))",–,0.144 µM,–
"CCCCCn1c(C)c(C(=O)NC(C)c2ccc3ccccc3c2)c(=O)c2ccccc21 (single isomer, unassigned; (-))",62.6%,> 2 µM,–
O=C(c1cn(Cc2ccc(Br)cc2)c2ccccc2c1=O)c1cccc2ccccc12,93.7%,0.966 µM,–
CC12CC3CC(C)(C1)CC(NC(=O)c1cn(Cc4ccc(Br)cc4)c4ccccc4c1=O)(C3)C2,30.5%,–,–
"CCCCCn1cc(C(=O)NC(C)C23CC4CC(CC(C4)C2)C3)c(=O)c2ccc(Cl)cc21 (single isomer, unassigned; (-))",–,0.0261 µM,–
"CC(NC(=O)c1cn(CCN2CCOCC2)c2ccccc2c1=O)c1ccccc1 (single isomer, unassigned; (-))",66.5%,< 2 µM,–
CCCCCn1c(C)c(C(=O)NCCc2ccccc2)c(=O)c2ccccc21,57.3%,–,–
"CCCCCn1cc(C(=O)NC(C)C23CC4CC(CC(C4)C2)C3)c(=O)c2ccccc21 (single isomer, unassigned; (+)) [listing 2 of 2 here]",–,0.202 µM,–
"CCCCCn1cc(C(=O)NC2CCCc3ccccc32)c(=O)c2ccccc21 (single isomer, unassigned; (-)) [listing 1 of 2 here]",–,1.01 µM,–
"CCCCCn1cc(C(=O)NC2CCCc3ccccc32)c(=O)c2ccccc21 (single isomer, unassigned; (-)) [listing 2 of 2 here]",90.9%,–,–
O=C(c1c[nH]c2ccccc2c1=O)c1cccc2ccccc12,31%,–,–
CCCCCCn1cc(C(=O)c2ccc(OC)cc2)c(=O)c2ccccc21,68.8%,> 2 µM,–
CCCCCn1cc(C(=O)NC(C)C23CC4CC(CC(C4)C2)C3)c(=O)c2cc(Cl)ccc21 (racemic),–,0.222 µM,–
CCCCn1cc(C(=O)c2ccc(OC)cc2)c(=O)c2ccccc21,< 10%,–,–
